Source: PubChem BioAssay (several laboratories)
In the library only some 2.2% were active in any assay of this set; here they are far more common.
miR122 inh: blocks miR-122 activity in Huh7 sensor cells; Huh7 miR-122 Renilla luciferase sensor, 48 h; neutral wells = 0, positive control = 100; activation (reporter increase), % at 12.5 µM; actives 0.3% (n = 340,000);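 active means mean replicate activation score at least 90 and every replicate individually at or above 90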;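 further: higher luciferase means less miR-122 activity so hits act as miR-122 inhibitors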
697 NFkB inh: lowers PMA/ionomycin-induced NF-kB signal in 697 B cells; 697 B-cell NF-kB luciferase reporter, 16 h; inhibition, % at 4 µM; actives 0.33% (n = 330,000); in the data active means inhibition above about 35%
NR2E3 ag-1: agonists of human nuclear receptor NR2E3. GST-NR2E3/biotin-RetCOR TR-FRET, 1536-well. inhibition of corepressor binding, % at 4.78 µM. actives 0.12% (n = 320,000). AID 2300;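 active means percent inhibition above the cutoff of mean plus 3 SD of all tested compounds, set per screening campaign, cut at about 20% in these data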;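 further: 0% = DMSO wells and 100% = biotin wells as full block of FRET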
Target sequence (Q9Y5X4 whole entry, looked up): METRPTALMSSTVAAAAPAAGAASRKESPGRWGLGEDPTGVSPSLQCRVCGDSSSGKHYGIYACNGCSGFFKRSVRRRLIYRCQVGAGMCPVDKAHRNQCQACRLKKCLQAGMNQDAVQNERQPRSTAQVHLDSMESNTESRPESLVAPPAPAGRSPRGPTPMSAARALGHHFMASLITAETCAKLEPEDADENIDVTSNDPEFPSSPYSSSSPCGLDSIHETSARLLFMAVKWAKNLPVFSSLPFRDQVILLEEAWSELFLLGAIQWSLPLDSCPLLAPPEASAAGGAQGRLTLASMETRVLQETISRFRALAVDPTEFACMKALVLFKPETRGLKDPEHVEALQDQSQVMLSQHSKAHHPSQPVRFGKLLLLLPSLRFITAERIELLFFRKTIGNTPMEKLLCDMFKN
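Material: NR2E3–RetCOR corepressor complex / Incubation: Compound–protein incubation for 5 h at 4 °C / Dosing: compound at 4.8 µM, single dose / Detection: time-resolved FRET / Benchmarks: high control biotin, low control 0.6% DMSO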
FGF22 binding: FGF22 (human) thermal shift binding; actives 1.5% (n = 340,000); Q9HCT0; recombinant FGF22 thermal shift, SYPRO orange fluorescence; percent of sucrose octasulfate shift, DMSO zero; activity (Tm shift, normalised), % at 9.99 µM; AID 651658;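 active means mean Tm shift, scaled 0 neutral to 100 positive control, at about 1.3% or above, every replicate too, limit read from the data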
Target sequence (Q9HCT0 whole entry, looked up): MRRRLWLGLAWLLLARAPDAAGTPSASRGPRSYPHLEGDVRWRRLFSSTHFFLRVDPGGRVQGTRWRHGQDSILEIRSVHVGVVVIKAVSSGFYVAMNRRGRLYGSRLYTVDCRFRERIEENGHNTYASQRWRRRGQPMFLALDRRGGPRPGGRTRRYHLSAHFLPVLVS
Jurkat NFkB inh: lowers PMA/ionomycin-induced NF-kB signal in Jurkat cells; inhibition, % at 4 µM; PMA/ionomycin-induced NF-kB luciferase reporter, luminescence; actives 0.53% (n = 330,000); AID 435003; in the data active means inhibition above about 50%
NR2E3 ag-2: human photoreceptor-specific nuclear receptor agonism; AID 602229; CHO-S Gal4-NCOR/VP16-NR2E3 two-hybrid, luciferase; Q9Y5X4; inhibition of corepressor binding, % at 3.98 µM; actives 0.35% (n = 360,000);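 active means inhibition above the mean of all tested compounds plus 3 SD, cut at about 70% in these data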;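 further: 0% = DMSO with NR2E3 transfected cells and 100% = cells lacking NR2E3 construct; higher means lower luciferase signal from less NR2E3 corepressor binding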
The depositor's hits bear a star; [ ] = another dose, or the depositor's remark.

Results for C[C@@H]1CN([C@@H](C)CO)S(=O)(=O)c2ccc(-c3cncnc3)cc2O[C@@H]1CN(C)C(=O)CC1CC1 ?
miR122 inh: -7.5[16.7 µM]; FGF22 binding: -0.1

How did CO[C@H](CN(C)S(=O)(=O)c1cccc(Cl)c1)[C@H](C)CN([C@@H](C)CO)S(=O)(=O)c1ccc(Cl)cc1 do in these assays?
FGF22 binding: 0.0

What do the screens show for `CO[C@H]1CN(C)C(=O)c2ccc(NS(=O)(=O)c3ccc(C)cc3)cc2OC[C@H](C)N(Cc2nccs2)C[C@H]1C`?
FGF22 binding: -0.3

What do the screens show for `C[C@H](O)C#Cc1ccc([C@H]2[C@@H](CO)N3CCCCN(C(=O)Nc4ccccc4)C[C@H]23)cc1`?
miR122 inh: 12.2[16.7 µM]; FGF22 binding: -0.2

What do the screens show for `O=S(=O)(c1ccc(F)cc1)N1CCN(C(=S)NCCc2ccccc2)CC1`?
miR122 inh: 5.3; 697 NFkB inh: -3.3; NR2E3 ag-1: -2.3; FGF22 binding: 0.1; Jurkat NFkB inh: 16.9; NR2E3 ag-2: -1.9

How did C#CCN1CCc2onc(-c3ccc(Br)cc3)c2C1=O do in these assays?
FGF22 binding: 43.1*

What do the screens show for `O=C(OCc1ccccc1Cl)c1ccccc1C(=O)c1ccccc1`?
miR122 inh: 136.9*; 697 NFkB inh: -27.6; NR2E3 ag-1: 3.1; Jurkat NFkB inh: -26.3; NR2E3 ag-2: -33.0

How did O=C(CCN=C1NS(=O)(=O)c2ccccc21)OCC(=O)c1ccccc1Cl do in these assays?
697 NFkB inh: 5.7; NR2E3 ag-1: 2.5; FGF22 binding: -0.2; Jurkat NFkB inh: -2.7; NR2E3 ag-2: -6.5

How did Cc1cc(C)nc(N/C(=N\S(=O)(=O)Cc2ccccc2)Nc2ccccc2Br)n1 do in these assays?
miR122 inh: 179.9*; 697 NFkB inh: -53.1; NR2E3 ag-1: 3.2; Jurkat NFkB inh: 6.3; NR2E3 ag-2: -15.7

Results for COc1ccc(S(=O)(=O)NCCc2c(C)nn(C)c2Oc2ccccc2)cc1 ?
miR122 inh: 237.7*; 697 NFkB inh: 2.9; NR2E3 ag-1: -0.1; Jurkat NFkB inh: -4.9; NR2E3 ag-2: -2.6

How did CC(=O)c1cccc(CN2CCC(CO)(CCCc3ccccc3)CC2)c1 do in these assays?
miR122 inh: 16.6; 697 NFkB inh: -6.0; NR2E3 ag-1: 0.8; FGF22 binding: -0.2; Jurkat NFkB inh: -1.2; NR2E3 ag-2: -0.8

Results for COc1ccccc1CNc1ncnc2cc(Cl)ccc12 ?
NR2E3 ag-2: 9.2

Results for c1ccc(Oc2ncnc3ccccc23)cc1 ?
FGF22 binding: 43.1*; NR2E3 ag-2: 2.5

Results for COc1ccccc1NC(=O)N[C@@H]1CC[C@@H](CC(=O)NCc2ccc(Cl)c(Cl)c2)O[C@H]1CO ?
FGF22 binding: 0.4

Results for COc1ccc([C@@H]2[C@@H](C)N(c3ccccc3)c3ccccc3C(=O)N2Cc2ccccc2)cc1 ?
miR122 inh: -4.7; FGF22 binding: 43.5*; NR2E3 ag-2: 22.7

Results for Cc1sc2ncnc(NCC3CCCO3)c2c1C (configuration not stated) ?
697 NFkB inh: 5.6; NR2E3 ag-1: -2.2; Jurkat NFkB inh: 13.2; NR2E3 ag-2: 21.1

What do the screens show for `Cc1occc1-c1n[nH]c(=S)n1C`?
697 NFkB inh: 9.4; NR2E3 ag-1: -0.9; FGF22 binding: 43.2*; Jurkat NFkB inh: 7.4; NR2E3 ag-2: -35.9

What do the screens show for `C[C@H]1CN([C@@H](C)CO)C(=O)c2cccc(NS(=O)(=O)c3cn(C)cn3)c2O[C@@H]1CN(C)Cc1ccc(Cl)c(Cl)c1`?
miR122 inh: 6.8[16.7 µM]; FGF22 binding: 0.2

Results for CNC[C@H]1Oc2cc(C#Cc3ccccc3OC)ccc2S(=O)(=O)N([C@H](C)CO)C[C@@H]1C ?
miR122 inh: 10.9[16.7 µM]; FGF22 binding: 0.1

Results for O=[N+]([O-])c1ccc(Sc2ccc(F)cc2)nc1 ?
697 NFkB inh: 18.8; NR2E3 ag-1: 0.7; FGF22 binding: 0.1; Jurkat NFkB inh: 9.6; NR2E3 ag-2: -9.4

Results for C[C@H](CO)N1C[C@H](C)[C@H](CN(C)C(=O)c2ccncc2)Oc2cc(C#CC3CC3)ccc2S1(=O)=O ?
miR122 inh: 5.9[16.7 µM]; FGF22 binding: -0.4

What do the screens show for `COc1ccc(S(=O)(=O)N(C)CC(=O)Nc2cccc(C(C)=O)c2)cc1C`?
697 NFkB inh: 14.1; NR2E3 ag-1: -1.5; Jurkat NFkB inh: -1.0; NR2E3 ag-2: 20.0

Results for Cc1ccc(C(=O)c2cc(C)sc2N)cc1 ?
697 NFkB inh: -36.0; NR2E3 ag-1: 3.7; FGF22 binding: 42.9*; Jurkat NFkB inh: -19.8; NR2E3 ag-2: -27.0

Results for COc1ccc(-c2nc(CN3CCN(Cc4ccccc4)CC3)c(C)o2)cc1 ?
697 NFkB inh: -22.2; NR2E3 ag-1: -1.8; FGF22 binding: -0.1; Jurkat NFkB inh: -2.1; NR2E3 ag-2: -7.0

How did NC(=O)CNc1n[nH]c(=S)[nH]c1=O do in these assays?
697 NFkB inh: -2.8; NR2E3 ag-1: 2.2; FGF22 binding: 43.0*; Jurkat NFkB inh: -2.0; NR2E3 ag-2: 3.5

How did O=C(Nc1cc(S(=O)(=O)N2CCOCC2)ccc1Cl)C(=O)c1c(-c2ccccc2)cc2ccccn12 do in these assays?
miR122 inh: 154.9*; 697 NFkB inh: 14.8; NR2E3 ag-1: -1.3; Jurkat NFkB inh: -8.3; NR2E3 ag-2: -45.0

How did Cc1ccc(C(=O)OCC(=O)NCc2ccco2)s1 do in these assays?
697 NFkB inh: 19.7; NR2E3 ag-1: 2.9; FGF22 binding: 44.1*; Jurkat NFkB inh: 5.4; NR2E3 ag-2: -27.3

Results for COc1cccc2cc(C(=O)N3CC(C)OC(C)C3)c(=O)oc12 (configuration not stated) ?
miR122 inh: -0.7; 697 NFkB inh: -40.7; NR2E3 ag-1: 3.9; FGF22 binding: -0.1; Jurkat NFkB inh: -27.7; NR2E3 ag-2: 0.7

How did CC(=O)OCC(=O)Nc1ccc(Br)c(C)c1 do in these assays?
697 NFkB inh: -10.1; NR2E3 ag-1: 0.9; FGF22 binding: 43.2*; Jurkat NFkB inh: -4.3; NR2E3 ag-2: 4.1
